From ChEMBL document CHEMBL3112499, “Identification of potent CNS-penetrant thiazolidinones as novel CGRP receptor antagonists” (Bioorg Med Chem Lett, 2014)

Columns and labels:
[1] = target: T1, Calcitonin gene-related peptide type 1 receptor (Homo sapiens, UniProt O60894+Q16602); assay: Displacement of [125I]CGRP from CGRP receptor in human SK-N-MC cell membranes preincubated for 30 mins followed by radioligand addition measured after 2 hrs by liquid scintillation counting
[2] = target: T1, Calcitonin gene-related peptide type 1 receptor; assay: Antagonist activity at CGRP receptor in human SK-N-MC cells assessed as inhibition of CGRP-stimulated cAMP production preincubated for 30 mins followed by CGRP addition measured after 3 hrs by beta-lactamase reporter gene-based FRET assay; type: functional, cell-based
In short: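 SK-N-MC cells (endogenous CGRP receptor) transduced with retroviral cAMP-responsive-promoter β-lactamase reporter; 30,000 cells/well grown overnight in MEM+10% FBS, 37 °C, 5% CO2. Medium swapped to MEM+1% FBS with compound, 30 min pre-incubation; CGRP added (final 200 pM), 3 h at 37 °C. CCF4/AM FRET substrate added, 2 h at room temperature, fluorescence read; n ≥ 3.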

Rattus norvegicus [3] = assay: Cmax in rat at 10 mg/kg, po; type: ADME, organism-based; design: dose 10 mg/kg, route oral; settings: in vivo
In short: (§1)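 Rats dosed orally at 10 mg/kg, in suspension vehicle or in 40% PEG400/10% TPGS/water depending on compound; mean of n = 3.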

Rattus norvegicus [4] = assay: AUC in rat at 10 mg/kg, po; type: ADME, organism-based, Plasma; design: dose 10 mg/kg, route oral; settings: in vivo; in short: as §1
[5] = Ratio of drug level in brain to plasma in rat administered as iv bolus measured after 0.25 to 1 hr post dosing; type: ADME, organism-based; settings: brain and plasma, read-out: BPR
In short: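 Rats given an iv bolus; brain and plasma levels taken at 0.25 or 1 h post-dose to give the brain/plasma ratio; mean of n = 3.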

Rattus norvegicus [6] = assay: Oral bioavailability in rat at 10 mg/kg; type: ADME, organism-based; settings: in vivo; in short: as §1
Rattus norvegicus [7] = assay: Oral bioavailability in rat at 30 mg/kg; type: ADME, organism-based; settings: in vivo
In short: (§2)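 Rats dosed at 30 mg/kg in 10% TPGS suspension; mean of n = 3.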

Rattus norvegicus [8] = assay: AUC in rat at 30 mg/kg, po; type: ADME, organism-based, Plasma; design: dose 30 mg/kg, route oral; settings: in vivo; in short: as §2
Rattus norvegicus [9] = assay: Cmax in rat at 30 mg/kg, po; type: ADME, organism-based; design: dose 30 mg/kg, route oral; settings: in vivo; in short: as §2
[10] = Clearance in iv dosed rat; type: ADME, organism-based; settings: in vivo
[11] = Oral bioavailability in rat; type: ADME, organism-based; settings: in vivo
Rattus norvegicus [12] = assay: Cmax in po dosed rat; type: ADME, organism-based; design: route oral; settings: in vivo
Rattus norvegicus [13] = assay: AUC in po dosed rat; type: ADME, organism-based, Plasma; settings: in vivo

T1 sequence (Q16602 whole entry, one chain of several): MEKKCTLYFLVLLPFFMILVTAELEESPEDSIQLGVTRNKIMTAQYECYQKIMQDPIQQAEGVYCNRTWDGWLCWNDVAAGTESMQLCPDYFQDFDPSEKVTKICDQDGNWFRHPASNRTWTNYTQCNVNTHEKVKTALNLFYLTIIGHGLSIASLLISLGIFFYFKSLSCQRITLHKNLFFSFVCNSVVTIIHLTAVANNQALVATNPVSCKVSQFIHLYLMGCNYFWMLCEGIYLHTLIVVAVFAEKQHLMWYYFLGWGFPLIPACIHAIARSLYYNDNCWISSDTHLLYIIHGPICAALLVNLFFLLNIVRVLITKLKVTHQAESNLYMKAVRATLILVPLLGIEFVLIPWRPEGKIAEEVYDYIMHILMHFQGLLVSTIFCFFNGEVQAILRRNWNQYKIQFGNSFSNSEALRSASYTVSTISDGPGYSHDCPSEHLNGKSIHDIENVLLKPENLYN

Row | Compound | Ki [1] | IC50 [2] | also measured
1 | CC(C)(C)CCN1C(=O)[C@H](CC(=O)N2CCC(N3CCc4ccccc4NC3=O)CC2)S[C@@H]1c1cccc(F)c1N1CCN(C(C)(C)C)CC1 |  |  | Cmax (Rattus norvegicus [3]): 0.41 µg/mL; AUC (Rattus norvegicus [4]): 530 ng·h/mL; Kp [5]: 0.53; F (Rattus norvegicus [6]): 13%
2 | CC(C)CCN(Cc1cc(Br)c(O)c(Br)c1)C(=O)CCC(=O)N1CCC(N2Cc3ccccc3NC2=O)CC1 | 282 nM | 740 nM | 
3 | O=C(CC1SC(c2ccccc2)N(CC(F)(F)F)C1=O)N1CCC(N2Cc3ccccc3NC2=O)CC1 (configuration not stated) | 763 nM | 4540 nM | 
4 | CN1CCN(c2ccccc2C2SC(CC(=O)N3CCC(N4Cc5ccccc5NC4=O)CC3)C(=O)N2CCC(C)(C)C)CC1 (configuration not stated) |  |  | F (Rattus norvegicus [7]): 53%; AUC (Rattus norvegicus [8]): 1600 ng·h/mL; Cmax (Rattus norvegicus [9]): 0.26 µg/mL
5 | CC(C)(C)CCN1C(=O)C(CC(=O)N2CCC(N3Cc4ccccc4NC3=O)CC2)SC1c1ccccc1F (configuration not stated) | 54 nM | 180 nM | 
6 | O=C(CC1SC(c2ccccc2)N(c2ccccc2)C1=O)N1CCC(N2Cc3ccccc3NC2=O)CC1 (configuration not stated) | 806 nM | 2940 nM | 
7 | CN1C(=O)C(CC(=O)N2CCC(N3Cc4ccccc4NC3=O)CC2)SC1c1ccccc1 (configuration not stated) | 203 nM | 4470 nM | 
8 | O=C(CC1SC(c2ccccc2)N(Cc2ccc(F)cc2)C1=O)N1CCC(N2Cc3ccccc3NC2=O)CC1 (configuration not stated) | 56 nM | 750 nM | 
9 | CC(C)(C)CCN1C(=O)C(CC(=O)N2CCC(N3Cc4ccccc4NC3=O)CC2)SC1c1ccccc1-c1cccnc1 (configuration not stated) | 22 nM | 88 nM | 
10 | CC(c1ccccc1)N1C(=O)C(CC(=O)N2CCC(N3Cc4ccccc4NC3=O)CC2)SC1c1ccccc1 (configuration not stated) | 297 nM | 940 nM | 
11 | O=C(CC1SC(c2ccccc2)N(CC2CC2)C1=O)N1CCC(N2Cc3ccccc3NC2=O)CC1 (configuration not stated) | 45 nM | 840 nM | 
12 | CC(C)(C)CCN1C(=O)C(CC(=O)N2CCC(N3Cc4ccccc4NC3=O)CC2)SC1c1ccc(F)cc1F (configuration not stated) | 30 nM | 190 nM | 
13 | O=C(CC1SC(c2ccccc2)N(Cc2cccnc2)C1=O)N1CCC(N2Cc3ccccc3NC2=O)CC1 (configuration not stated) | 260 nM | 800 nM | 
14 | CCN(CC)CCN1C(=O)C(CC(=O)N2CCC(N3Cc4ccccc4NC3=O)CC2)SC1c1ccccc1 (configuration not stated) | 303 nM | 4880 nM | 
15 | CCCCN1C(=O)C(CC(=O)N2CCC(N3Cc4ccccc4NC3=O)CC2)SC1c1ccccc1 (configuration not stated) | 64 nM | 320 nM | 
16 | CC(C)CCN1C(=O)C(CC(=O)N2CCC(N3Cc4ccccc4NC3=O)CC2)SC1c1ccccc1 (racemic) | 32 nM | 370 nM | 
17 | O=C(CC1SC(c2ccccc2)N(C2CC2)C1=O)N1CCC(N2Cc3ccccc3NC2=O)CC1 (configuration not stated) | 865 nM | 5150 nM | 
18 | CC(C)(C)CCN1C(=O)C(CC(=O)N2CCC(N3Cc4ccccc4NC3=O)CC2)SC1c1ccccc1N1CCOCC1 (configuration not stated) | 52 nM | 160 nM | 
19 | CC(C)(C)CCN1C(=O)C(CC(=O)N2CCC(N3Cc4ccccc4NC3=O)CC2)SC1c1ccccc1-n1cccn1 (configuration not stated) | 40 nM | 62 nM | 
20 | O=C(CC1SC(c2ccccc2)N(CCc2ccccn2)C1=O)N1CCC(N2Cc3ccccc3NC2=O)CC1 (configuration not stated) | 202 nM | 1370 nM | 
21 | CC(C)(C)N1C(=O)C(CC(=O)N2CCC(N3Cc4ccccc4NC3=O)CC2)SC1c1ccccc1 (configuration not stated) | 1880 nM | 7600 nM | 
22 | O=C(CC1SC(c2ccccc2)N(CC2CCCO2)C1=O)N1CCC(N2Cc3ccccc3NC2=O)CC1 (configuration not stated) | 68 nM | 520 nM | 
23 | O=C(CC1SC(c2ccccc2)N(C2CCCCC2)C1=O)N1CCC(N2Cc3ccccc3NC2=O)CC1 (configuration not stated) | 88 nM | 710 nM | 
24 | CC(C)N1C(=O)C(CC(=O)N2CCC(N3Cc4ccccc4NC3=O)CC2)SC1c1ccccc1 (configuration not stated) | 115 nM | 1500 nM | 
25 | CC(C)(C)CCN1C(=O)C(CC(=O)N2CCC(N3Cc4ccccc4NC3=O)CC2)SC1c1cccc(F)c1F (configuration not stated) | 118 nM | 210 nM | 
26 | CC(C)(C)CCN1C(=O)C(CC(=O)N2CCC(N3Cc4ccccc4NC3=O)CC2)SC1c1c(F)cccc1F (configuration not stated) | 59 nM | 170 nM | 
27 | O=C(N[C@@H]1CC[C@@H](c2cccc(F)c2F)CN(CC(F)(F)F)C1=O)N1CCC(n2c(=O)[nH]c3ncccc32)CC1 [TELCAGEPANT] |  |  | Cmax (Rattus norvegicus [3]): 0.55 µg/mL; AUC (Rattus norvegicus [4]): 3320 ng·h/mL; Kp [5]: 0.03; F (Rattus norvegicus [6]): 45%
28 | NCCCC[C@H](NC(=O)[C@@H](Cc1cc(Br)c(O)c(Br)c1)NC(=O)N1CCC(N2Cc3ccccc3NC2=O)CC1)C(=O)N1CCN(c2ccncc2)CC1 [OLCEGEPANT] |  |  | clearance [10]: 65 mL/min/kg; bioavailability [11]: < 1%; Cmax (Rattus norvegicus [12]): 0.87 µg/mL; AUC (Rattus norvegicus [13]): 260 ng·h/mL; Kp [5]: < 0.03
29 | CC(C)CN1C(=O)C(CC(=O)N2CCC(N3Cc4ccccc4NC3=O)CC2)SC1c1ccccc1 (configuration not stated) | 32 nM | 370 nM | 
30 | COCCN1C(=O)C(CC(=O)N2CCC(N3Cc4ccccc4NC3=O)CC2)SC1c1ccccc1 (configuration not stated) | 124 nM | 1220 nM | 

Further lines, with some results ahead:

Row | Ki [1] | IC50 [2] | Compound | also measured
31 | 14 nM | 84 nM | CN1CCN(c2cc(F)ccc2C2SC(CC(=O)N3CCC(N4CCc5ccccc5NC4=O)CC3)C(=O)N2CCC(C)(C)C)CC1 (configuration not stated) | 
32 | 0.07 nM | 2 nM | CCN1CCN(c2c(F)cccc2C2SC(CC(=O)N3CCC(N4CCc5ccccc5NC4=O)CC3)C(=O)N2CCC(C)(C)C)CC1 (configuration not stated) | 
33 | 7 nM | 86 nM | CC(C)(C)CCN1C(=O)C(CC(=O)N2CCC(N3Cc4ccccc4NC3=O)CC2)SC1c1ccccc1-n1ccnc1 (configuration not stated) | 
34 | 8 nM | 36 nM | CC(C)(C)CCN1C(=O)C(CC(=O)N2CCC(N3Cc4ccccc4NC3=O)CC2)SC1c1ccccc1N1CCN(CCO)CC1 (configuration not stated) | 
35 | 3 nM | 44 nM | CCCCN1CCN(c2ccccc2C2SC(CC(=O)N3CCC(N4Cc5ccccc5NC4=O)CC3)C(=O)N2CCC(C)(C)C)CC1 (configuration not stated) | 
36 | 14 nM | 72 nM | CN1CCN(c2ccc(F)cc2C2SC(CC(=O)N3CCC(N4CCc5ccccc5NC4=O)CC3)C(=O)N2CCC(C)(C)C)CC1 (configuration not stated) | 
37 | 2 nM | 60 nM | CC(C)(C)CCN1C(=O)C(CC(=O)N2CCC(N3Cc4ccccc4NC3=O)CC2)SC1c1ccccc1N1CCNCC1 (configuration not stated) | 
38 | 20 nM | 99 nM | CC(C)(C)CCN1C(=O)C(CC(=O)N2CCC(N3Cc4ccccc4NC3=O)CC2)SC1c1ccccc1-c1ccncc1 (configuration not stated) | 
39 | 0.02 nM | 1 nM | CC(C)N1CCN(c2c(F)cccc2C2SC(CC(=O)N3CCC(N4CCc5ccccc5NC4=O)CC3)C(=O)N2CCC(C)(C)C)CC1 (configuration not stated) | Cmax (Rattus norvegicus [3]): 0.12 µg/mL; AUC (Rattus norvegicus [4]): 650 ng·h/mL; Kp [5]: 1.51; F (Rattus norvegicus [6]): 32%
40 | 18 nM | 44 nM | CC(C)(C)CCN1C(=O)C(CC(=O)N2CCC(N3Cc4ccccc4NC3=O)CC2)SC1c1ccccc1N1CCC(O)CC1 (configuration not stated) | 
41 | 2 nM | 19 nM | CN1CCN(c2ccccc2C2SC(CC(=O)N3CCC(N4CCc5ccccc5NC4=O)CC3)C(=O)N2CCC(C)(C)C)CC1 (configuration not stated) | 
42 | 9 nM | 250 nM | CC(C)(C)CN1C(=O)C(CC(=O)N2CCC(N3Cc4ccccc4NC3=O)CC2)SC1c1ccccc1 (configuration not stated) | 
43 | 1 nM | 65 nM | CN1CCN(c2cccc(F)c2C2SC(CC(=O)N3CCC(N4CCc5ccccc5NC4=O)CC3)C(=O)N2CCC(C)(C)C)CC1 (configuration not stated) | 
44 | 0.5 nM | 3 nM | CN1CCN(c2c(F)cccc2C2SC(CC(=O)N3CCC(N4CCc5ccccc5NC4=O)CC3)C(=O)N2CCC(C)(C)C)CC1 (configuration not stated) | 
45 | 1 nM | 33 nM | CC(C)(C)CCN1C(=O)C(CC(=O)N2CCC(N3CCc4ccccc4NC3=O)CC2)SC1c1ccccc1N1CCNCC1 (configuration not stated) | 
